Assay results: ChEMBL document CHEMBL1157586 (Bioorg Med Chem, 2010)
Values after ≈ are worked out from the molar mass of the structure shown.

Key:
[1] = target: Vascular endothelial growth factor receptor 3 (Homo sapiens, UniProt P35916); experiment: Inhibition of VEGFR3 by scintillation proximity assay
[2] = target: Insulin-like growth factor 1 receptor (Homo sapiens, UniProt P08069); experiment: Inhibition of IGF1R by scintillation proximity assay
CYP3A4 = CYP3A4 (Homo sapiens, UniProt P08684); experiment: Inhibition of human CYP3A4 assessed as residual activity at 10 uM; format: ADME; conditions: read-out: Activity
[3] = Solubility in 5% dextrose solution; format: physicochemical
[4] = target: Receptor-type tyrosine-protein kinase FLT3 (Homo sapiens, UniProt P36888); experiment: Inhibition of FLT3 by scintillation proximity assay
[5] = target: Fibroblast growth factor receptor 1 (Homo sapiens, UniProt P11362); experiment: Inhibition of FGFR1 by scintillation proximity assay
[6] = target: Serine/threonine-protein kinase Chk1 (Homo sapiens, UniProt O14757); experiment: Inhibition of CHK1 by scintillation proximity assay
Mus musculus [7] = experiment: Toxicity in BALB/c nu/nu mouse at 10 to 30 mg/kg, iv QD for 10 consecutive days measured post last dose; format: organism-based; design: dose 10-30 mg/kg, route intravenous; conditions: in vivo
Summary of the method: (§1)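 Tumour-bearing nude mice were dosed iv once daily for 10 consecutive days, with compound dissolved in 5% dextrose; vehicle-treated mice served as controls. Doses were 10, 20 and 30 mg/kg in the A2780 model (starting day 8), and 10 and 20 mg/kg in the HCT-116 and BX-PC3 models. Body weight change was compared with controls, and gross autopsy was performed.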

[8] = target: Serine/threonine-protein kinase Nek6 (Homo sapiens, UniProt Q9HC98); experiment: Inhibition of NEK6 by scintillation proximity assay
[9] = target: Serine/threonine-protein kinase PLK1 (Homo sapiens, UniProt P53350); experiment: Inhibition of PLK1
[10] = target: ALK tyrosine kinase receptor (Homo sapiens, UniProt Q9UM73); experiment: Inhibition of ALK by scintillation proximity assay
[11] = target: RAC-alpha serine/threonine-protein kinase (Homo sapiens, UniProt P31749); experiment: Inhibition of AKT1
[12] = target: MAP kinase-activated protein kinase 2 (Homo sapiens, UniProt P49137); experiment: Inhibition of MAPKAPK2 by scintillation proximity assay
Aurora kinase B = Aurora kinase B (Homo sapiens, UniProt Q96GD4); experiment: Inhibition of Aurora B by scintillation proximity assay
[13] = Cmax in nu/nu mouse at 10 mg/kg, iv; format: ADME, organism-based; design: dose 10 mg/kg, route intravenous; conditions: in vivo
Summary of the method: (§2)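 Healthy nude mice given 10 mg/kg iv as the hydrochloride salt in 5% dextrose solution. Six mice in total, three per leg (iv and oral). Saphenous-vein blood taken predose and at 0.083, 0.5, 1, 6 and 24 h after iv dosing. Plasma separated by centrifugation (10,000g, 3 min, 4 °C) and stored at -80 °C until analysis.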

Mus musculus [14] = experiment: Toxicity in BALB/c nu/nu mouse assessed as body weight reduction at 10 to 30 mg/kg, iv QD for 10 consecutive days measured post last dose; format: organism-based; design: dose 10-30 mg/kg, route intravenous; scale not given: the % may be the effect or the level left; conditions: in vivo; summary of the method: as §1
[15] = target: Cell division cycle 7-related protein kinase (Homo sapiens, UniProt O00311); experiment: Inhibition of CDC7 by scintillation proximity assay
[16] = Clearance in nu/nu mouse at 10 mg/kg, iv; format: ADME, organism-based; design: dose 10 mg/kg, route intravenous; conditions: in vivo; summary of the method: as §2
[17] = target: Protein kinase C alpha type (Homo sapiens, UniProt P17252); experiment: Inhibition of PKCalpha by scintillation proximity assay
[18] = Half life in nu/nu mouse at 10 mg/kg, iv; format: ADME, organism-based; design: dose 10 mg/kg, route intravenous; conditions: in vivo; summary of the method: as §2
[19] = target: Tyrosine-protein kinase JAK2 (Homo sapiens, UniProt O60674); experiment: Inhibition of JAK2 by scintillation proximity assay
[20] = target: Serine/threonine-protein kinase PAK 4 (Homo sapiens, UniProt O96013); experiment: Inhibition of PAK4 by scintillation proximity assay
[21] = target: cAMP-dependent protein kinase catalytic subunit alpha (Homo sapiens, UniProt P17612); experiment: Inhibition of PKAalpha by scintillation proximity assay
[22] = target: Glycogen synthase kinase-3 beta (Homo sapiens, UniProt P49841); experiment: Inhibition of GSK3-beta by scintillation proximity assay
[23] = Solubility at pH 7; format: physicochemical; conditions: buffer
[24] = target: Inhibitor of nuclear factor kappa-B kinase subunit beta (Homo sapiens, UniProt O14920); experiment: Inhibition of IKK2 by scintillation proximity assay
[25] = target: Cyclin-dependent kinase 7/ cyclin H (Homo sapiens, UniProt P50613); experiment: Inhibition of CDK7/cyclin H by scintillation proximity assay; format: protein-complex assay
Aurora kinase A = Aurora kinase A (Homo sapiens, UniProt O14965); experiment: Inhibition of Aurora A by scintillation proximity assay
[26] = Volume of distribution at steady state in nu/nu mouse at 10 mg/kg, iv; format: ADME, organism-based; design: dose 10 mg/kg, route intravenous; conditions: in vivo, read-out: Vdss
Summary of the method: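 Healthy nude mice received a single 10 mg/kg iv dose as the hydrochloride salt in 5% dextrose; six mice were used in total across the iv and oral legs. Saphenous-vein blood was drawn predose and at 0.083, 0.5, 1, 6 and 24 h. Samples were spun at 10,000g for 3 min at 4 °C, and plasma was stored at −80 °C until analysis.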

[27] = target: Cyclin-dependent kinase 4/cyclin D1 (Homo sapiens, UniProt P11802); experiment: Inhibition of CDK4/cyclin D1 by scintillation proximity assay; format: protein-complex assay
[28] = target: Cyclin-dependent kinase 1/cyclin B1 (Homo sapiens, UniProt P06493); experiment: Inhibition of CDK1/cyclin B; format: protein-complex assay
[29] = target: Cyclin-dependent kinase 5/CDK5 activator 1 (Homo sapiens, UniProt Q00535); experiment: Inhibition of CDK5/p25 by scintillation proximity assay; format: protein-complex assay
[30] = target: Mitogen-activated protein kinase 14 (Homo sapiens, UniProt Q16539); experiment: Inhibition of p38alpha
[31] = AUC in nu/nu mouse at 10 mg/kg, iv; format: ADME, organism-based; design: dose 10 mg/kg, route intravenous; conditions: plasma; summary of the method: as §2
[32] = Plasma protein binding in human by HPLC analysis; format: ADME, cell-free; conditions: read-out: PPB (converted)
[33] = target: High affinity nerve growth factor receptor (Homo sapiens, UniProt P04629); experiment: Inhibition of TRKA
[34] = target: Tyrosine-protein kinase ABL1 (Homo sapiens, UniProt P00519); experiment: Inhibition of c-ABL by scintillation proximity assay
[35] = target: Vascular endothelial growth factor receptor 2 (Homo sapiens, UniProt P35968); experiment: Inhibition of VEGFR2 by scintillation proximity assay
[36] = target: Cyclin-dependent kinase 2/cyclin E1 (Homo sapiens, UniProt P24941); experiment: Inhibition of CDK2/cyclin E by scintillation proximity assay; format: protein-complex assay
Insulin receptor = Insulin receptor (Homo sapiens, UniProt P06213); experiment: Inhibition of IR by scintillation proximity assay
[37] = Inhibition of STK2 by scintillation proximity assay
[38] = target: Mast/stem cell growth factor receptor Kit (Homo sapiens, UniProt P10721); experiment: Inhibition of cKit by scintillation proximity assay
A2780 [39] = experiment: Inhibition of cellular DNA synthesis in human A2780 cells assessed as BrdU incorporation into nuclear DNA at 3 uM after 24 hrs by Hoechst 33342 staining-based microscopic analysis; format: functional; design: scale not given: the % may be the effect or the level left
Summary of the method: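 A2780 human ovarian adenocarcinoma cells were seeded at 25000 cells/cm² in RPMI 1640 pH 7.4 with 10% FBS, 2 mM L-glutamine and penicillin–streptomycin. They were kept at 37 °C in 5% CO₂. After 24 h they were exposed to compound for 24 h. Floating and adherent cells were harvested with trypsin/EDTA, washed in PBS, and split for flow cytometry, immunoblot and BrdU incorporation.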

[40] = Inhibition of NIM by scintillation proximity assay
[41] = Inhibition of SULU1 by scintillation proximity assay
[42] = target: Hepatocyte growth factor receptor (Homo sapiens, UniProt P08581)
[43] = Inhibition of CK2 by scintillation proximity assay
[44] = Inhibition of PDGFR by scintillation proximity assay
A2780 [45] = experiment: Cell cycle arrest in human A2780 cells assessed as accumulation at S phase at 3 uM after 24 hrs by FACS analysis; format: functional
Summary of the method: (§3)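 A2780 cells (ECACC) seeded at 25000 cells/cm² in RPMI 1640, pH 7.4, with 10% FBS, 2 mM L-glutamine and penicillin–streptomycin, at 37 °C in 5% CO₂. After 24 h, treated for 24 h at 1 and 3 µM. Floating and trypsinised adherent cells pooled, PBS-washed, and DNA content analysed by flow cytometry.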

[46] = target: Proto-oncogene tyrosine-protein kinase receptor Ret (Homo sapiens, UniProt P07949); experiment: Inhibition of RET by scintillation proximity assay
A2780 [47] = experiment: Cell cycle arrest in human A2780 cells assessed as accumulation at G0/G1 phase at 3 uM after 24 hrs by FACS analysis; format: functional; summary of the method: as §3
A2780 [48] = experiment: Antiproliferative activity against human A2780 cells after 72 hrs by CellTiter-Glo luminescence assay; conditions: A2780, 72 h
[49] = target: Cyclin-dependent kinase 2/cyclin A (Homo sapiens, UniProt P24941); experiment: Inhibition of human CDK2/cyclin A expressed in Escherichia coli BL21 by scintillation proximity assay
[50] = target: Mitogen-activated protein kinase 1 (Homo sapiens, UniProt P28482); experiment: Inhibition of ERK2
[51] = target: Serine/threonine-protein kinase PLK2 (Homo sapiens, UniProt Q9NYY3); experiment: Inhibition of PLK2 by scintillation proximity assay
A2780 [52] = experiment: Cell cycle arrest in human A2780 cells assessed as accumulation at G2/M phase at 3 uM after 24 hrs by FACS analysis; format: functional; summary of the method: as §3

Chain of Cyclin-dependent kinase 1/cyclin B1 (P06493 whole entry): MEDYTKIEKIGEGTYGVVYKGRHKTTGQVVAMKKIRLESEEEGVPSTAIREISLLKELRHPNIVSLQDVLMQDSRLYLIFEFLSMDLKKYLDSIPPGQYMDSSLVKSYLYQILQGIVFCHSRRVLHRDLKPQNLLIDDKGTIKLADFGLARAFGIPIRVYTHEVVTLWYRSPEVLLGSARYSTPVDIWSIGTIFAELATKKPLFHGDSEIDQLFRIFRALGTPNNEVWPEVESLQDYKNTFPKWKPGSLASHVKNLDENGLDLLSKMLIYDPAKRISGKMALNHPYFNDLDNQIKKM
Chain of Cyclin-dependent kinase 1/cyclin B1 (P14635 whole entry, further chain): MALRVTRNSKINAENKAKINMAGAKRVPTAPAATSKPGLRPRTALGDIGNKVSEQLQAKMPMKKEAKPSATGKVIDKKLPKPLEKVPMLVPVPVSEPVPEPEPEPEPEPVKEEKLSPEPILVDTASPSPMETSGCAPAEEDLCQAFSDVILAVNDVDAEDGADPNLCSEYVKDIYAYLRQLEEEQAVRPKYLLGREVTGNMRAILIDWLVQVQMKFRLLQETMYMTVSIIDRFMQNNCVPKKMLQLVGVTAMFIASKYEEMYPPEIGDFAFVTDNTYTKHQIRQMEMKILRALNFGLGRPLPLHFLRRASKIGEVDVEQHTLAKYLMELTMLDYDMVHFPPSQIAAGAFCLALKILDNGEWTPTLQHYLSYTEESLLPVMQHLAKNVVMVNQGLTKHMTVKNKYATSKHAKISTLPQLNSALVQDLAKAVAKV
Chain of Cyclin-dependent kinase 5/CDK5 activator 1 (Q00535 whole entry): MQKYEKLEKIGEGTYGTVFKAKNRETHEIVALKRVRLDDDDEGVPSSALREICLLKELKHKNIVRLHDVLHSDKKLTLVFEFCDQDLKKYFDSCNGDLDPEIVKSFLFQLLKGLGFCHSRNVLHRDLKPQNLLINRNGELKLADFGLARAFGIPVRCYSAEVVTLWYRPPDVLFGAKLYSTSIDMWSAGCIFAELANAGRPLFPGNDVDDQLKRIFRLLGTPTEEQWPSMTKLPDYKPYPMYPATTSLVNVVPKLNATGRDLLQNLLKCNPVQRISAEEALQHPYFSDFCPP
Chain of Cyclin-dependent kinase 5/CDK5 activator 1 (Q15078 whole entry, further chain): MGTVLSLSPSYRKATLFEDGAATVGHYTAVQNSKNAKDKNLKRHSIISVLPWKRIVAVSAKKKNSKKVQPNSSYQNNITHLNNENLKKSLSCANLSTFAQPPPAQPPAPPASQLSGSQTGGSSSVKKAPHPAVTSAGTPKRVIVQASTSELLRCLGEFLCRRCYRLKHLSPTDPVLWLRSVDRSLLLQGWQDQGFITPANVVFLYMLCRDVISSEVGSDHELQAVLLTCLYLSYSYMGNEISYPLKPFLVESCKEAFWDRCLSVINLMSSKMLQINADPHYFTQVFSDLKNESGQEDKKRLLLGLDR
Chain of RAC-alpha serine/threonine-protein kinase (P31749 whole entry): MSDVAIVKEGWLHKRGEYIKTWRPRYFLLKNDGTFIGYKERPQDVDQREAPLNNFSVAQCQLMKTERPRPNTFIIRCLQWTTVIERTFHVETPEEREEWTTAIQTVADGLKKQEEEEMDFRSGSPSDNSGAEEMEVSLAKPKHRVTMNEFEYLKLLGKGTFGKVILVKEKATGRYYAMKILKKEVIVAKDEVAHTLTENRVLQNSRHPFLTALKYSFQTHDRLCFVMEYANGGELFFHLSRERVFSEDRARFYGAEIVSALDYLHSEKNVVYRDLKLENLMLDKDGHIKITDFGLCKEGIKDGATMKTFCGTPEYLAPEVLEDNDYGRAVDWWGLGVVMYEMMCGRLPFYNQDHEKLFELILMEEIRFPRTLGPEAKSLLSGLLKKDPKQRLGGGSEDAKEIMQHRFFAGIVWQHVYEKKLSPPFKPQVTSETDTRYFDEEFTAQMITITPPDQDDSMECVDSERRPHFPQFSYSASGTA
Chain of Fibroblast growth factor receptor 1 (P11362 whole entry): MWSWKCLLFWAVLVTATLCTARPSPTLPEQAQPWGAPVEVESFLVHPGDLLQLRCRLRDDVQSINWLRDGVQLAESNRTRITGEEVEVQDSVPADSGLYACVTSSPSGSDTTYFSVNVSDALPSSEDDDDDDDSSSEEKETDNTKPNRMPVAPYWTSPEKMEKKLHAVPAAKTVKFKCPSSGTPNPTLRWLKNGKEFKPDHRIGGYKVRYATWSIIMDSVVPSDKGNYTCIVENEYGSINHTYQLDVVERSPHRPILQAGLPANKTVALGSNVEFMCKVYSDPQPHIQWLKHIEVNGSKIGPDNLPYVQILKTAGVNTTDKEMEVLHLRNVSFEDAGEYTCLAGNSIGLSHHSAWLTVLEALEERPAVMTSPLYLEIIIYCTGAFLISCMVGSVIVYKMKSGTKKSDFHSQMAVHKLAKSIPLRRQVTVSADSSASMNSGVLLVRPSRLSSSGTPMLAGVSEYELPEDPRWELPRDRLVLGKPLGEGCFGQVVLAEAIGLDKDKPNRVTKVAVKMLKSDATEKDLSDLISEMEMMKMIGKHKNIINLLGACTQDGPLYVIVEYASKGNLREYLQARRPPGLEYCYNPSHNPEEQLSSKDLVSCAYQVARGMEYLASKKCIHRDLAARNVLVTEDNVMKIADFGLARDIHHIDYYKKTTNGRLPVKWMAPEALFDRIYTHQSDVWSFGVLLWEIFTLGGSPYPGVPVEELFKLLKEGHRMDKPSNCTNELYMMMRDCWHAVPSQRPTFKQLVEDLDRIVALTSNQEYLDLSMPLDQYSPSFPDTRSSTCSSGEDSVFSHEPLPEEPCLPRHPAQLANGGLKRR
Chain of Vascular endothelial growth factor receptor 3 (P35916 whole entry): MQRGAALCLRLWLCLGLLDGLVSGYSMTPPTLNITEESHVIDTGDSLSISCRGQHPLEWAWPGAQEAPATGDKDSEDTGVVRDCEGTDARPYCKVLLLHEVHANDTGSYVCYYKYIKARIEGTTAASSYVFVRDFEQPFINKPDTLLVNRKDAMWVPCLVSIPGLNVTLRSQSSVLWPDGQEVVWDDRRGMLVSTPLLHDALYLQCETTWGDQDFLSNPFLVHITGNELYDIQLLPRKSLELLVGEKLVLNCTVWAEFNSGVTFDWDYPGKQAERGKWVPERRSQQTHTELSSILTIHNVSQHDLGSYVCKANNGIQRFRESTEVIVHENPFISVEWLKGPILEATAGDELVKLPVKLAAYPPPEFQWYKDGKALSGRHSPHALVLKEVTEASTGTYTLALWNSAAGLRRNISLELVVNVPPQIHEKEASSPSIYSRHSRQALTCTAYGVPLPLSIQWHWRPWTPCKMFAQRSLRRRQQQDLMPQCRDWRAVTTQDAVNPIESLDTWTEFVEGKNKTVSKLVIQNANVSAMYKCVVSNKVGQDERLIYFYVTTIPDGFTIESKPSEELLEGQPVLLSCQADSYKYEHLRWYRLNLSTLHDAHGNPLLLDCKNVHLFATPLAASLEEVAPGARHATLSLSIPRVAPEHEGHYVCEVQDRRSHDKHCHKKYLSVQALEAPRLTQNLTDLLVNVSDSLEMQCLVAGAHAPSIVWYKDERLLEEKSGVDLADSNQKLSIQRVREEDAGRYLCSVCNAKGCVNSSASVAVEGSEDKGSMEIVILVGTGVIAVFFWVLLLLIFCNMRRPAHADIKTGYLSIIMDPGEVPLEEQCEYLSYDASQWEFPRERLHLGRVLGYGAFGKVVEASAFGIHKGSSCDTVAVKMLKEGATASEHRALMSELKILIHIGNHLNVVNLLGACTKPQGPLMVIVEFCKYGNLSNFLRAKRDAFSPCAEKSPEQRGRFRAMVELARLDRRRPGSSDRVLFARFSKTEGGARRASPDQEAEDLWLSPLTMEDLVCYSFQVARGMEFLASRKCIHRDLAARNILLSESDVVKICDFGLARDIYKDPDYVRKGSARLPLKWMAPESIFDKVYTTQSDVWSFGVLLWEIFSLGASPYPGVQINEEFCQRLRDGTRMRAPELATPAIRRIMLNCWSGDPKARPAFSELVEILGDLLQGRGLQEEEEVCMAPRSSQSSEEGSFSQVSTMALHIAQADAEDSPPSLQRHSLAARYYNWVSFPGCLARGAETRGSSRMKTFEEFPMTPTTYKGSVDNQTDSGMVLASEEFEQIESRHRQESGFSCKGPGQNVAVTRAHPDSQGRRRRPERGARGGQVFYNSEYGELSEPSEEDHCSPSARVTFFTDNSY
Chain of Aurora kinase B (Q96GD4 whole entry): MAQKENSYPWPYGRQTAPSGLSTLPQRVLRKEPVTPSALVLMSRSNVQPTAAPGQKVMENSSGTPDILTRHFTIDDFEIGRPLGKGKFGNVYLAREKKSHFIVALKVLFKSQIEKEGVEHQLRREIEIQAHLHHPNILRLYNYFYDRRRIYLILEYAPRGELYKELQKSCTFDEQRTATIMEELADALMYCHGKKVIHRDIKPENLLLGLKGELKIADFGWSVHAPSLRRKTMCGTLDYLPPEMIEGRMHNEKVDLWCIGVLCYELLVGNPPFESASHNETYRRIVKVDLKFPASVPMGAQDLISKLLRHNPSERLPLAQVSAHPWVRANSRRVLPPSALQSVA

With `CC(C)CC(=O)Nc1[nH]nc2c1CN(C(=O)C1CCN(C)CC1)C2(C)C` [PHA-793887] the IC50 [1] was greater than 10 µM, the IC50 [2] was greater than 10 µM and the activity at 10 µM (CYP3A4) was 91%. The solubility [3] was 10000 µg/mL (≈ 27.7 mM), the IC50 [4] was greater than 10 µM and the IC50 [5] was greater than 10 µM. For the same compound, the IC50 [6] was greater than 10 µM, the Activity (Mus musculus [7]) was “Non-toxic” and the IC50 [8] was greater than 10 µM. It also gave an IC50 [9] greater than 10 µM, an IC50 [10] greater than 10 µM and an IC50 [11] greater than 10 µM. The IC50 [12] was greater than 10 µM, the IC50 (Aurora kinase B) was greater than 10 µM and the Cmax [13] was 36.5 µM. For the same compound, the Activity (Mus musculus [14]) was less than 10%, the IC50 [15] was greater than 10 µM and the clearance [16] was 23.9 mL/min/kg. It also gave an IC50 [17] greater than 10 µM, a half-life [18] of 4.1 h and an IC50 [19] greater than 10 µM. For the same compound, the IC50 [20] was greater than 10 µM, the IC50 [21] was greater than 10 µM and the IC50 [22] was 0.079 µM. For the same compound, the solubility [23] was greater than 225 µM, the IC50 [24] was greater than 10 µM and the IC50 [25] was 0.01 µM. For the same compound, the IC50 (Aurora kinase A) was greater than 10 µM, the Vd [26] was 1.36 L/kg and the IC50 [27] was 0.062 µM. The IC50 [28] was 0.06 µM, the IC50 [29] was 0.005 µM and the IC50 [30] was greater than 10 µM. For the same compound, the AUC [31] was 19.2 µM·h, the fraction unbound [32] was 0.46 and the IC50 [33] was greater than 10 µM.
Compound `CC(C)(C)C(=O)N1Cc2c(NC(=O)c3cc(F)cc(F)c3)n[nH]c2C1(C)C` has an IC50 [34] greater than 10 µM, an IC50 [1] greater than 10 µM and an IC50 [2] greater than 10 µM. For the same compound, the IC50 [35] was greater than 10 µM, the IC50 [36] was 0.09 µM and the IC50 (Insulin receptor) was greater than 10 µM. The solubility [3] was 3400 µg/mL (≈ 9.03 mM), the IC50 [4] was greater than 10 µM and the IC50 [37] was greater than 10 µM. The IC50 [5] was greater than 10 µM, the IC50 [38] was greater than 10 µM and the IC50 [6] was greater than 10 µM. The Activity (A2780 [39]) was -96%, the IC50 [40] was greater than 10 µM and the IC50 [41] was greater than 10 µM. It also gave an IC50 [8] greater than 10 µM, an IC50 [9] greater than 10 µM and an IC50 [10] greater than 10 µM. It also gave an IC50 [42] greater than 10 µM, an IC50 [11] greater than 10 µM and an IC50 [12] greater than 10 µM. The IC50 (Aurora kinase B) was greater than 10 µM, the IC50 [15] was greater than 10 µM and the IC50 [43] was greater than 10 µM. For the same compound, the IC50 [17] was greater than 10 µM, the IC50 [19] was greater than 10 µM and the IC50 [20] was greater than 10 µM. For the same compound, the IC50 [44] was greater than 10 µM, the Activity (A2780 [45]) was -52% and the IC50 [21] was greater than 10 µM. The IC50 [22] was 3.63 µM, the solubility [23] was 186 µM (≈ 70 µg/mL) and the IC50 [24] was greater than 10 µM. The IC50 (Aurora kinase A) was greater than 10 µM, the IC50 [28] was 0.45 µM and the IC50 [46] was greater than 10 µM. The Activity (A2780 [47]) was 22%, the IC50 [29] was 0.14 µM and the IC50 [30] was greater than 10 µM. The IC50 (A2780 [48]) was 0.31 µM, the IC50 [49] was 0.06 µM and the IC50 [50] was greater than 10 µM. For the same compound, the IC50 [51] was greater than 10 µM and the Activity (A2780 [52]) was 26%.
